Test results: ChEMBL document CHEMBL4689842, “EUbOPEN Chemogenomics Library wave 1” (2021)

Tested on: U2OS
Assay: Multiplex assay against U2OS
Type: toxicity, cell-based
Conditions: human
Procedure, shortened: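 Live cells were stained at seeding with Hoechst33342, BioTracker Green Microtubule Cytoskeleton Dye, MitoTracker Red and Annexin V Alexa Fluor 680. Following compound addition, they were imaged on a CQ1 microscope at 37°C and 5% CO2 and gated by CellPathfinder machine learning into Hoechst high-intensity objects or normal cells, with normal cells split into healthy, pyknosed or fragmented nuclei and pyknosed cells into mitotic or apoptotic. Tubulin, mitochondrial-mass and membrane-permeability phenotypes are per cents of healthy-nucleus cells.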

[1] = 12 h, 1 µM, compound concentration 1 uM, replicate 1
[2] = 12 h, 1 µM, compound concentration 1 uM, replicate 2
[3] = 12 h, 10 µM, compound concentration 10 uM, replicate 1
[4] = 12 h, 10 µM, compound concentration 10 uM, replicate 2
[5] = 24 h, 1 µM, compound concentration 1 uM, replicate 1
[6] = 24 h, 1 µM, compound concentration 1 uM, replicate 2
[7] = 24 h, 10 µM, compound concentration 10 uM, replicate 1
[8] = 24 h, 10 µM, compound concentration 10 uM, replicate 2
[9] = 48 h, 1 µM, compound concentration 1 uM, replicate 1
[10] = 48 h, 1 µM, compound concentration 1 uM, replicate 2
[11] = 48 h, 10 µM, compound concentration 10 uM, replicate 1
[12] = 48 h, 10 µM, compound concentration 10 uM, replicate 2

Cc1ccc(C(=O)Nc2cccc(C(F)(F)F)c2)cc1Nc1nc(-c2cccnc2)nc2c1cnn2C
Population Apoptotic (%) [1]: 41%
Population Fragmented Nuclei (%) [1]: 18%
Population Healthy Nuclei (%) [1]: 63%
Population Hoechst High Intensity Objects (%) [1]: 10%
Population Membrane Permeable-Phenotype (%) [1]: 8%
Population Mitochondria Different-Phenotype (%) [1]: 12%
Population Mitotic Cells (%) [1]: 58%
Population Normal (%) [1]: 89%
Population Pyknosed Nuclei (%) [1]: 18%
Population Tubulin-Different-Phenotype (%) [1]: 13%
Total Cell Count [1]: 151
Population Apoptotic (%) [2]: 50%
Population Fragmented Nuclei (%) [2]: 14%
Population Healthy Nuclei (%) [2]: 73%
Population Hoechst High Intensity Objects (%) [2]: 3%
Population Membrane Permeable-Phenotype (%) [2]: 6%
Population Mitochondria Different-Phenotype (%) [2]: 25%
Population Mitotic Cells (%) [2]: 50%
Population Normal (%) [2]: 96%
Population Pyknosed Nuclei (%) [2]: 12%
Population Tubulin-Different-Phenotype (%) [2]: 14%
Total Cell Count [2]: 101
Population Apoptotic (%) [3]: 69%
Population Fragmented Nuclei (%) [3]: 13%
Population Healthy Nuclei (%) [3]: 48%
Population Hoechst High Intensity Objects (%) [3]: 6%
Population Membrane Permeable-Phenotype (%) [3]: 53%
Population Mitochondria Different-Phenotype (%) [3]: 87%
Population Mitotic Cells (%) [3]: 30%
Population Normal (%) [3]: 93%
Population Pyknosed Nuclei (%) [3]: 38%
Population Tubulin-Different-Phenotype (%) [3]: 98%
Total Cell Count [3]: 147
Population Apoptotic (%) [4]: 61%
Population Fragmented Nuclei (%) [4]: 18%
Population Healthy Nuclei (%) [4]: 42%
Population Hoechst High Intensity Objects (%) [4]: 8%
Population Membrane Permeable-Phenotype (%) [4]: 78%
Population Mitochondria Different-Phenotype (%) [4]: 92%
Population Mitotic Cells (%) [4]: 38%
Population Normal (%) [4]: 91%
Population Pyknosed Nuclei (%) [4]: 39%
Population Tubulin-Different-Phenotype (%) [4]: 100%
Total Cell Count [4]: 66
Population Apoptotic (%) [5]: 42%
Population Fragmented Nuclei (%) [5]: 10%
Population Healthy Nuclei (%) [5]: 75%
Population Hoechst High Intensity Objects (%) [5]: 9%
Population Membrane Permeable-Phenotype (%) [5]: 2%
Population Mitochondria Different-Phenotype (%) [5]: 14%
Population Mitotic Cells (%) [5]: 57%
Population Normal (%) [5]: 90%
Population Pyknosed Nuclei (%) [5]: 13%
Population Tubulin-Different-Phenotype (%) [5]: 8%
Total Cell Count [5]: 153
Population Apoptotic (%) [6]: 27%
Population Fragmented Nuclei (%) [6]: 12%
Population Healthy Nuclei (%) [6]: 72%
Population Hoechst High Intensity Objects (%) [6]: 3%
Population Membrane Permeable-Phenotype (%) [6]: 7%
Population Mitochondria Different-Phenotype (%) [6]: 29%
Population Mitotic Cells (%) [6]: 72%
Population Normal (%) [6]: 96%
Population Pyknosed Nuclei (%) [6]: 14%
Population Tubulin-Different-Phenotype (%) [6]: 16%
Total Cell Count [6]: 101
Population Healthy Nuclei (%) [7]: 16%
Population Hoechst High Intensity Objects (%) [7]: 4%
Population Membrane Permeable-Phenotype (%) [7]: 80%
Population Mitochondria Different-Phenotype (%) [7]: 100%
Population Mitotic Cells (%) [7]: 10%
Population Normal (%) [7]: 95%
Population Pyknosed Nuclei (%) [7]: 57%
Total Cell Count [7]: 166
Population Apoptotic (%) [8]: 90%
Population Fragmented Nuclei (%) [8]: 26%
Population Healthy Nuclei (%) [8]: 11%
Population Hoechst High Intensity Objects (%) [8]: 20%
Population Membrane Permeable-Phenotype (%) [8]: 100%
Population Mitochondria Different-Phenotype (%) [8]: 75%
Population Mitotic Cells (%) [8]: 9%
Population Normal (%) [8]: 79%
Population Pyknosed Nuclei (%) [8]: 61%
Population Tubulin-Different-Phenotype (%) [8]: 100%
Total Cell Count [8]: 77
Population Apoptotic (%) [9]: 58%
Population Fragmented Nuclei (%) [9]: 11%
Population Healthy Nuclei (%) [9]: 80%
Population Hoechst High Intensity Objects (%) [9]: 4%
Population Membrane Permeable-Phenotype (%) [9]: 6%
Population Mitochondria Different-Phenotype (%) [9]: 22%
Population Mitotic Cells (%) [9]: 41%
Population Normal (%) [9]: 95%
Population Pyknosed Nuclei (%) [9]: 8%
Population Tubulin-Different-Phenotype (%) [9]: 10%
Total Cell Count [9]: 140
Population Apoptotic (%) [10]: 70%
Population Fragmented Nuclei (%) [10]: 7%
Population Healthy Nuclei (%) [10]: 78%
Population Hoechst High Intensity Objects (%) [10]: 10%
Population Membrane Permeable-Phenotype (%) [10]: 11%
Population Mitochondria Different-Phenotype (%) [10]: 29%
Population Mitotic Cells (%) [10]: 30%
Population Normal (%) [10]: 89%
Population Pyknosed Nuclei (%) [10]: 14%
Population Tubulin-Different-Phenotype (%) [10]: 22%
Total Cell Count [10]: 93
Population Apoptotic (%) [11]: 96%
Population Fragmented Nuclei (%) [11]: 35%
Population Healthy Nuclei (%) [11]: 10%
Population Hoechst High Intensity Objects (%) [11]: 10%
Population Membrane Permeable-Phenotype (%) [11]: 100%
Population Mitochondria Different-Phenotype (%) [11]: 100%
Population Mitotic Cells (%) [11]: 3%
Population Normal (%) [11]: 90%
Population Pyknosed Nuclei (%) [11]: 54%
Population Tubulin-Different-Phenotype (%) [11]: 100%
Total Cell Count [11]: 219
Population Apoptotic (%) [12]: 100%
Population Fragmented Nuclei (%) [12]: 25%
Population Healthy Nuclei (%) [12]: 21%
Population Hoechst High Intensity Objects (%) [12]: 28%
Population Mitotic Cells (%) [12]: 0%
Population Normal (%) [12]: 71%
Population Pyknosed Nuclei (%) [12]: 53%
Total Cell Count [12]: 77
